# Measured values collected from several papers.
# Compare with care: the assays were run in different laboratories.
# Effect on: cell growth or viability
SMILES,cell line,assay,conditions,quantity,result
CC1=NN(c2ccc(C)c(C)c2)C(=O)/C1=N\Nc1cccc(-c2cccc(C(=O)O)c2)c1O,BHK-21,CCK-8,48 h,CC50,104 µM
COC(=O)c1ccc(Nc2ccc(-c3ccc(S(N)(=O)=O)cc3)cc2)cc1,BHK-21,MTT,100 µM,viability,68%
O=C(C1CCCCC1)N1CC(=O)N2CCc3ccccc3C2C1 (centres unmarked),Vero,MTT,72 h,CC50,> 200 µM
NS(=O)(=O)c1ccc(-c2ccc(Nc3ccc(Cl)cc3)cc2)cc1,BHK-21,MTT,100 µM,viability,60%
Cc1cc(-c2ccc(/N=N/c3ccc4c(S(=O)(=O)O)cc(S(=O)(=O)O)c(N)c4c3O)c(C)c2)ccc1/N=N/c1ccc2c(S(=O)(=O)O)cc(S(=O)(=O)O)c(N)c2c1O,BHK-21,CCK-8,48 h,CC50,242 µM
Cc1cc(C)cc(Nc2ccc(-c3ccc(S(N)(=O)=O)cc3)cc2)c1,BHK-21,MTT,100 µM,viability,88%
Nc1nc2c(ncn2COCCO)c(=O)[nH]1,Vero,MTT,48 h,CC50,320 µM
COc1cccc2c1C(=O)c1c(O)c3c(c(O)c1C2=O)C[C@@](O)(C(=O)CO)C[C@@H]3O[C@H]1C[C@H](N)[C@H](O)[C@H](C)O1,Vero,MTT,72 h,CC50,9.6 µM
NC(=NCc1ccccc1)NC(=O)c1nc(Cl)c(N)nc1N,BHK-21,CCK-8,48 h,CC50,44.5 µM
O=C1C(=O)c2cccnc2-c2ncccc21,Vero,MTT,72 h,CC50,> 200 µM
CNC(=N)NCCC[C@H](N)C(=O)O,RAW264.7,MTT,"250 µg/mL, 24 h, LPS-stimulated",viability,> 85%
